Bioassay records from PubChem.
A selection: hits, their analogues and other compounds. The true share with any hit is near 2.8%.
Calb biofilm kill – clotrimazole potentiators killing C. albicans biofilm, primary screen, 4-compound mixtures; C. albicans biofilm persisters + clotrimazole, fluorescence viability; primary screen in compound mixtures of four per well; inhibition, % at 7.6 µM; AID 1242, 2008; 120,000 compounds, 0.02% hits;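 active = inhibition above 30.3% in the primary screen of four-compound pools, then above 30% when the compound was retested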;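 note: compounds exposed to preformed 24 h biofilms for 48 h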
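Test system: C. albicans biofilms. Buffer or medium: RPMI/MOPS medium, pH 7.0. Timing: 48 h compound exposure at 37 °C. Technique: Alamar Blue fluorescence. Evaluation: percent inhibition of biofilm viability.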
Bim-Mcl-1 – inhibitors of Bim peptide binding to Mcl-1, primary screen, biochemical, bead-based flow cytometry, multiplex. inhibition, % at 10 µM. Bim peptide-Mcl-1 binding. AID 1009, 2008. 190,000 compounds, 0.1% hits; in the data active = inhibition above about 40%
Target sequence (Q07820 whole entry, looked up): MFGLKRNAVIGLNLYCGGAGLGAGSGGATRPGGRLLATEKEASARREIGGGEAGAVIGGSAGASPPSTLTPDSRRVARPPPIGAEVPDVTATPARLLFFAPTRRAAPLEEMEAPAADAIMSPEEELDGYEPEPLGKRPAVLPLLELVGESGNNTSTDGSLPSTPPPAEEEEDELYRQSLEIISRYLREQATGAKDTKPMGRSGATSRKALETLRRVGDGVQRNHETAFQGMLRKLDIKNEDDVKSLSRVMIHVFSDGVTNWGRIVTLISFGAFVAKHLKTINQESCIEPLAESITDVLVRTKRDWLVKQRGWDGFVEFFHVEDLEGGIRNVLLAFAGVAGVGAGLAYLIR
Calpain2 inh – inhibitors of pig calpain II, primary screen, biochemical, fluorogenic peptide substrate, 1536-well; purified calpain II, 30 min; inhibition, % at 16 µM; AID 1236, 2008; 220,000 compounds, 0.37% hits;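 active = inhibition above about 50%, limit read from the data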
Mcl1 Noxa PPI – Mcl-1/Noxa binding inhibitors, primary screen, biochemical, TR-FRET, 1536-well; Induced myeloid leukemia cell differentiation protein Mcl-1 (Homo sapiens), Q07820; TR-FRET Mcl-1/Noxa peptide binding, 2 h; inhibition, % at 21.7 µM; 220,000 compounds, 1.5% hits; AID 1022, 2008;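 active = compounds that cut the protein-peptide binding signal by more than 50% relative to plate controls in a single-dose test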;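 note: His-tagged Mcl-1 with rhodamine Noxa BH3 peptide and terbium anti-His antibody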
Arbovirus anti – antivirals against arbovirus infection, primary screen, cell-based, full library, 10K replicate subset. arbovirus infection cell-based antiviral screen. 200,000 compounds, 0.37% hits. inhibition, % at 10 µM; in the data active = inhibition above about 30%
Mcl1-Bid inh – Mcl-1/Bid binding inhibitors, primary screen, biochemical, TR-FRET, 1536-well. Induced myeloid leukemia cell differentiation protein Mcl-1 (Homo sapiens), Q07820. 220,000 compounds, 0.97% hits. inhibition, % at 21.7 µM. TR-FRET Mcl-1/Bid-Dy647 peptide binding;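 active = compounds that cut the binding signal by more than half at the single screening dose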;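 note: His-tagged Mcl-1 with europium anti-His antibody binding Bid BH3 peptide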
Each line names hits and unclear results; the compound was inactive in the other large screens.

COc1ccc(C2=NN(c3ccccc3)C(=O)/C2=C\c2ccc(O)c(OC)c2)cc1	Mcl1 Noxa PPI 52
Nc1cc2nsnc2cc1Br	Mcl1 Noxa PPI 61 (no result: Calb biofilm kill)
Cc1[nH]n(-c2ccc(C(=O)O)cc2)c(=O)c1CCO	Calpain2 inh 57.7
Oc1ccc(Nc2nc3ccccc3nc2Nc2ccc(O)cc2)cc1	Mcl1 Noxa PPI 82 (no result: Calb biofilm kill)
Cc1ccc(-n2nnnc2SCC(=O)Nc2cccc(NC(=O)c3ccco3)c2)cc1C	Mcl1-Bid inh 63 (no result: Calb biofilm kill)
O=C(CCCc1nc2ccccc2s1)NNC(=O)CCN1CCN(Cc2ccccc2)CC1	none
O=C1c2cccc(OCc3ccc(F)cc3)c2CCN1Cc1ccccc1	none
CC(C)(C)NC(=O)Cn1c(Cl)nc2ccccc21	none
Cc1nn(-c2ccc(C(=O)O)cc2)c(C)c1Cl	none
COc1ccc(CNC(=O)Cn2nc(C(F)(F)F)c3c2CCC3)cc1	none (no result: Calb biofilm kill)
CCOC(=O)c1ccc(NC(=O)COc2ccc(CNC3CCCCC3)cc2OC)cc1	none
COc1cc(CO)ccc1OCc1nnnn1-c1ccc(C)cc1	none
COc1ccc(C(=O)N[C@H](C(=O)NCc2cccs2)C(C)C)cc1	none
Cc1nn(C(=O)c2ccco2)c(C)c1Br	none (no result: Calb biofilm kill)
COc1cccc2c(=S)c(CCC(C)=O)c(C)[nH]c12	Mcl1 Noxa PPI 100
C=CCn1c(SCc2c(C)noc2C)nnc1C1COc2ccccc2O1 (stereo not drawn)	Arbovirus anti 71 (no result: Calb biofilm kill)
CCOc1cccc2cc(-c3cn4cc(C)ccc4n3)c(=O)oc12	Mcl1-Bid inh 79.6 (no result: Calb biofilm kill)
Cc1ccc(CN2CCN(C(=O)c3ccncc3)CC2)cc1	none
Cc1cccc(/C=C/c2nc3ccccc3c(=O)n2Cc2ccccc2)c1	none
S=c1[nH]nc(-c2cc(-c3ccccc3)n[nH]2)n1/N=C/c1c(Cl)cccc1Cl	none (no result: Bim-Mcl-1, Arbovirus anti)
CN(C)c1ccc(NC2=C(Cl)C(=O)c3ccccc3C2=O)cc1	Mcl1 Noxa PPI 100
Cc1ccc(NC(=O)COC(=O)c2ccc3c(c2)NC(=O)C2CCCN32)cc1 (stereo not drawn)	none (no result: Calb biofilm kill)
CC1CC(C)CN(c2nc(NCc3ccco3)nc(N)c2[N+](=O)[O-])C1 (stereo not drawn)	Arbovirus anti 32.9
Cc1cc2nc(-c3ccc(SCC(=O)N4CCN(C(=O)c5ccco5)CC4)nc3)[nH]c2cc1C	Mcl1 Noxa PPI 71 (no result: Calb biofilm kill)
Cc1cccc(N=Cc2[nH]c3ccc(Br)c(Cl)c3c2O)c1	Mcl1 Noxa PPI 62
COc1cc(NC(=O)c2ccccc2)c(OC)cc1NC(=O)Cc1cccs1	Mcl1 Noxa PPI 61
O=C(COc1ccccc1-c1ccccc1)NCc1cccc(Cl)c1	none
COc1cc2c(C#N)c(N3CCCCC3)nc(N)c2c(N)n1	none (no result: Calb biofilm kill)
CCOc1ccccc1N1CCN(CC(=O)NCCc2ccc(S(N)(=O)=O)cc2)CC1	none
CCSC1=NSC2=NC(=O)/C(=C\c3coc4ccccc4c3=O)C(=N)N12	Arbovirus anti 31
COc1ccc2nc(Nc3sc4c(c3C(N)=O)CCCC4)sc2c1	Mcl1 Noxa PPI 100
COc1ccc(Cc2nnc(NC(=O)Cc3cccs3)s2)cc1OC	Mcl1 Noxa PPI 96, Mcl1-Bid inh 76 (no result: Calb biofilm kill)
Cc1ccccc1NC(=O)N1CCN(c2ncccn2)CC1	none
COc1cc(C(c2nnnn2C(C)(C)C)N2CCN(c3nc4ccccc4s3)CC2)ccc1O (stereo not drawn)	Mcl1 Noxa PPI 73 (no result: Calb biofilm kill)
Cc1ccsc1CNC12CC3CC(CC(C3)C1)C2	none
O=S(=O)(Cc1ccccc1)NCC1CCCN(Cc2ccc3nonc3c2)C1 (stereo not drawn)	none
CCOC(=O)CSc1nc(C2CC2)cc(-c2ccc(Cl)cc2)c1C#N	Mcl1-Bid inh 97.2
CC(=O)Nc1cccc(C(=O)/C=C/c2ccc(/C=C/C(=O)c3cccc(NC(C)=O)c3)cc2)c1	Mcl1-Bid inh 59
O=C(Nc1ccccc1C(=O)O)c1cccc(NC(=O)c2ccc(Br)o2)c1	Calpain2 inh 51, Arbovirus anti 32 (no result: Calb biofilm kill)
O=C1/C(=C/C=C/c2ccco2)SC(=S)N1NS(=O)(=O)c1ccccc1	Mcl1 Noxa PPI 111.5, Mcl1-Bid inh 74.5 (no result: Bim-Mcl-1, Arbovirus anti)
CC(NC(=O)CSc1nnc(-c2cccnc2)n1N)c1ccccc1 (stereo not drawn)	none
CCCC(=O)Nc1cccc(NC(=O)c2ccc3c(c2)OCCO3)c1	none (no result: Calb biofilm kill)
O=C(Nc1c(-c2ccccc2)nc2ccccn12)c1ccco1	none (no result: Calb biofilm kill)
COCCNC(=O)c1cccc(Nc2nc(-c3ccccc3)c3cc(Cl)ccc3n2)c1	none
O=C(Cc1ccccc1)Nc1ccc(N2CCOCC2)cc1	none
CC1CCC2(CC1)NC(CO)(CO)CO2 (stereo not drawn)	none
Cc1cc(C)nc(/N=C(\N)N2CCCCCC2)n1	none
CCN(C(=S)NC(=O)CCc1ccccc1)c1ccccc1	none
CCCS(=O)(=O)N1CCCC(C(=O)NCCc2ccc(Cl)cc2)C1 (stereo not drawn)	Mcl1-Bid inh 55 (no result: Calb biofilm kill)
CN1C(=O)/C(=C/c2cn(CC(=O)NCc3ccco3)c3ccccc23)NC1=S	Mcl1 Noxa PPI 73
COC(=O)c1c(NC(=S)Nc2ccc(CC(=O)O)cc2)sc(C)c1C	Mcl1 Noxa PPI 72
O=C(CSc1nc(-c2ccccc2)cc(C(F)(F)F)n1)N1CCOCC1	Mcl1-Bid inh 77 (no result: Calb biofilm kill)
COc1cccc(C2C3=C(N=c4s/c(=C\c5ccc(OCC(=O)O)cc5)c(=O)n42)c2ccccc2CC3)c1 (stereo not drawn)	Mcl1 Noxa PPI 71 (no result: Bim-Mcl-1, Arbovirus anti)
COC(=O)c1ccc2c(c1)N(C)S(=O)(=O)c1cnc(SCC(=O)C(C)(C)C)nc1-2	none (no result: Bim-Mcl-1, Arbovirus anti)
COc1ccc(S(=O)(=O)N2CCCC(C(F)(F)F)C2)cc1 (stereo not drawn)	none
N#CC(C#N)=Cc1cc2ccccc2nc1N1CCCCC1	Arbovirus anti 32.0
Cc1ccc(-n2c(SCC(=O)NCCN3C(=O)CSC3=O)nnc2-c2ccccc2)cc1	none
Cc1nn(-c2ccc(Cl)c(Cl)c2)c(C)c1C(=O)O	Bim-Mcl-1 54
C/C(=N\NC(=O)COc1ccc(C#N)cc1)c1ccccc1OC(F)F	Bim-Mcl-1 49
COc1ccc(C(c2nnnn2CC2CCCO2)N2CCN(c3ccccc3)CC2)cc1 (stereo not drawn)	none (no result: Calb biofilm kill)
CSc1nsc(N/N=C/c2ccccc2)c1C#N	none
C=CCn1c(SCc2ccc([N+](=O)[O-])cc2)nnc1C(C)NC(=O)c1ccccc1 (stereo not drawn)	Mcl1-Bid inh 94 (no result: Calb biofilm kill)
CC1(C)CC(=O)C(N=Nc2ccc(-c3ccccc3)cc2)=C(O)C1	none
CC(C)(C)c1ccc(C(=O)Nc2ccc(CN3CCS(=O)(=O)CC3)cc2)cc1	none (no result: Bim-Mcl-1, Arbovirus anti)
CCOC(=O)CSc1nc2c(sc(=S)n2-c2ccc(OCC)cc2)c(=O)[nH]1	Arbovirus anti 42.2
CCCCC(CC)C(=O)N1CCN(C(=O)c2ccco2)CC1 (stereo not drawn)	none
Cc1c(NC(=O)C(C)OC(=O)c2c3c(nc4ccccc24)CCC3)c(=O)n(-c2ccccc2)n1C (stereo not drawn)	Mcl1 Noxa PPI 54
Cc1nn(Cc2ccc(F)cc2)c2sc(C(=O)Nc3ccc(N4CCOCC4)cc3N3CCOCC3)cc12	Mcl1 Noxa PPI 76
